Sampled rows, rich in hits. Any-hit rate of the full collection: about 2.7%.
V1aR counter – counter-screen for oxytocin receptor agonists: human V1a receptor agonists | AID 2797 | activation, % at 3 µM | CHO-V1R cells, Fluo-8 calcium fluorescence, agonist mode; 0% DMSO, 100% 3 nM vasopressin | 0.25% of 320,000 active;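 active means activation above the mean activation of all tested compounds plus 3 SD, per screening run, cut at about 20% in these data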;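 further: signal is peak over basal fluorescence ratio across a 100 second FLIPR read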
OXTR agonist – human OXTR agonism. P30559. CHO-OTR cells, Fluo-8 calcium fluorescence; normalized: DMSO 0%, oxytocin 100%. activation, % at 3 µM. 0.32% of 320,000 active;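 active means activation above the mean of all tested compounds plus 3 SD, cutoff set per screening run, cut at about 20% in these data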;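 further: peak over basal fluorescence ratio from a 100 s FLIPR kinetic read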
OX1R antag-1 – OX1R (human) antagonism; 1.8% of 330,000 active; OX1R-expressing cells, FRET antagonist read-out; O43613; inhibition, % at 6.6 µM; in the data active means inhibition mostly above about 38%, no sharp cut-off; inactive means mostly below about 40%
Target sequence (O43613 whole entry, looked up): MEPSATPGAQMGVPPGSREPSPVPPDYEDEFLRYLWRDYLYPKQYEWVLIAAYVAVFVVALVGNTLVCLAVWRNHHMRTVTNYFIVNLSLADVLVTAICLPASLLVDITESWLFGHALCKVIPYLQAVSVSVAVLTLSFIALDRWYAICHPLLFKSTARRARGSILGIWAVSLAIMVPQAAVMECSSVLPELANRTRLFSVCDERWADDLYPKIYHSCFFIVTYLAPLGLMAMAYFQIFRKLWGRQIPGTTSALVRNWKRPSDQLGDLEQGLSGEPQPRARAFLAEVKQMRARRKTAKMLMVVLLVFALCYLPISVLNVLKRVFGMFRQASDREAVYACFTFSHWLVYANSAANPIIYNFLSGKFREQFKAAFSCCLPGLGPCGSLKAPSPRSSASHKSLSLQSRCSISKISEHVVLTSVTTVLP
OX1R antag-2 – human HCRTR1 antagonism. CHO/OX1R cells, Fluo-8 calcium fluorescence, orexin A. inhibition, % at 5 µM. 0.43% of 330,000 active;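 active means inhibition above its plate's threshold, mean inhibition of all tested compounds on the plate plus 3 SD, cut at about 37% in these data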
CHO parental Ca – signal in parental CHO cells, OX1R antagonist counter-screen. AID 463079. parental CHO-K1, ATP-induced calcium, Fluo-8 fluorescence. inhibition, % at 5.6 µM. 0.63% of 330,000 active;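 active means inhibition above that plate's mean sample inhibition plus 3 SD, cut at about 26% in these data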
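Assay system – parental CHO cells · Reagent – ATP stimulus · Detection – intracellular calcium via Fluo-8 no-wash fluorescent dye · Evaluation – percent inhibition of ATP-evoked calcium rise, normalized to controls · Controls – ATP wells versus no-ATP DMSO wells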
OXTR potentiator – human OXTR potentiation; 0.061% of 320,000 active; CHO-OTR cells, Fluo-8 calcium fluorescence, potentiator mode; 0% = oxytocin EC15, 100% = EC100; activation, % at 3 µM;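 active means activation above that plate's cutoff, the mean activation of tested compounds plus 3 SD, cut at about 6.6% in these data, passing the limit was not always enough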
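Material: CHO-OTR cells, human receptor; compound dosing: single dose, 3.0 µM nominal final compound concentration; schedule: 6 min compound pre-incubation at room temperature, 100 s kinetic read; measured by: kinetic Fluo-8 calcium fluorescence; read-out basis: % activation vs EC15 and EC100 oxytocin; controls: EC15 oxytocin alone as 0%, 75 nM oxytocin as 100%; replicates: singlicate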
OX1R Ca confirm – OX1R (human) antagonism, confirmed; inhibition, % at 5 µM; 38% of 1,100 active; CHO/OX1R cells, orexin A calcium Fluo-8 fluorescence; shares compounds with OX1R antag-2; in the data active means inhibition above about 29%
CHO Ca counter – signal in parental CHO cells, OX1R antagonist counter-screen | shares compounds with OX1R antag-2 | parental CHO-K1, ATP-induced calcium, Fluo-8 fluorescence | inhibition, % at 5.6 µM | 9.3% of 1,100 active | AID 492965;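 active means inhibition above a per-plate limit, the mean inhibition of that plate's test compounds plus 3 SD, cut at about 25% in these data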
OX1R HTRF conf – OX1R (human) antagonism, HTRF confirmed; 49% of 1,800 active; OX1R-expressing cells, HTRF antagonist assay; inhibition, % at 6.6 µM; shares compounds with OX1R antag-1; in the data active means inhibition above about 55%;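 further: CHO cells expressing OX1R stimulated with orexin A at about EC80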
CHO-K1 HTRF cnt – signal in parental CHO-K1 cells, OX1R antagonist counter-screen | shares compounds with OX1R antag-1 | HTRF counterscreen | inhibition, % at 6.6 µM | 48% of 1,800 active; in the data active means inhibition above about 17%
A number is an active result; – = inactive; · = no result given.

SMILES | V1aR counter | OXTR agonist | OX1R antag-1 | OX1R antag-2 | CHO parental Ca | OXTR potentiator | OX1R Ca confirm | CHO Ca counter | OX1R HTRF conf | CHO-K1 HTRF cnt
Cn1c(=O)c2c(ncn2CC(=O)N2CCN(C(=O)c3ccco3)CC2)n(C)c1=O | – | – | – | – | – | – | · | · | · | ·
Cc1nccc(-c2ccc3c(c2)OCO3)n1 | – | – | – | – | – | – | · | · | · | ·
O=C(Nc1cccc(S(=O)(=O)NCc2ccco2)c1)c1cc(-c2ccccc2)nc2ccccc12 | – | – | 78 | 46 | – | – | 41 | – | 74 | –
CCn1c(SCC(=O)Nc2sc3c(c2C#N)CCCC3)nnc1-c1ccco1 | – | – | 94 | – | – | – | – | – | 78 | –
Nc1ncnc2c1nc(SCCO)n2Cc1ccccc1 | – | – | – | – | – | – | · | · | · | ·
COc1ccc(CN(C(=O)CN2C(=O)C(C)Oc3ccccc32)C2CCCC2)c(OC)c1 (configuration not stated) | – | – | 84 | 59 | – | – | – | – | 77 | –
CCOc1ccc(CN(C(=O)c2cc(=O)c3cc(C)cc(C)c3o2)C2CCS(=O)(=O)C2)cc1 (configuration not stated) | – | – | – | – | – | – | · | · | · | ·
O=C(CSc1ccc2ccccc2c1Br)Nc1cccc(S(=O)(=O)NC2=NCCCCC2)c1 | – | – | – | – | – | – | – | – | · | ·
Cc1ccccc1NC(=O)C1CCCN1S(=O)(=O)c1ccccc1C(F)(F)F (configuration not stated) | – | – | 81 | 66 | – | – | 55 | – | 94 | –
O=C(CCCN1C(=O)/C(=C\c2ccco2)SC1=S)Nc1ccc2ccccc2c1 | – | – | 85 | 45 | – | – | 42 | – | 89 | –
O=C(O)c1cccc(N2C(=O)c3ccc(Oc4ccc(Cl)cc4)cc3C2=O)c1 | – | – | – | – | – | – | · | · | · | ·
COc1ccc2oc(=Nc3cc(F)ccc3F)c(C(N)=O)cc2c1 | – | – | 87 | – | – | – | 43 | – | 75 | –
Cc1ccc(-c2csc3nnc(SCC(=O)Nc4nsc(-c5ccccc5)n4)n23)cc1 | – | – | 82 | 68 | – | – | 48 | – | 91 | –
O=C(Nc1cccc(F)c1)C1CCCN1S(=O)(=O)c1cccc2cccnc12 (configuration not stated) | – | – | 71 | – | – | – | 31 | – | 89 | –
COc1ccc(C)cc1NC(=O)C1CCCN(S(=O)(=O)c2cccc3cccnc23)C1 (configuration not stated) | – | – | 79 | – | – | – | – | – | 80 | –
CN(CC(=O)Nc1nc2ccccc2s1)S(=O)(=O)c1ccc(Br)cc1 | – | – | 48 | 69 | – | – | – | – | – | –
CC(C)CCn1c(O)c(N=NC(=O)c2ccco2)c2ccccc21 | – | – | – | – | – | – | · | · | · | ·
CCN(CC)C(=O)Oc1ccc(Cl)c2cccnc12 | – | – | – | – | – | – | · | · | · | ·
CCN(CC)c1ccc2cc(-c3nc4ccccc4n3C)c(=O)oc2c1 | – | – | 83 | 95 | – | – | 84 | – | 89 | –
CCSc1nnc(NC(=O)CSc2nc3c(c(=O)n2-c2ccccc2OC)SCC3)s1 | – | – | 36 | – | – | – | – | – | 76 | –
Cc1nc2ccc3nc(NC(=O)c4ccco4)sc3c2s1 | – | – | 72 | 61 | – | – | – | – | 84 | –
